Rows were chosen to be rich in hits. Some 0.41% of all compounds tested hit in one or more screens of this group.
T cell HTS = modulates CD8 T cell binding to vesicles; 2C CD8+ T cell-vesicle binding, flow cytometry; stronger effect = lower value; response (vesicle binding), % at 7 µM; 330,000 tested, 0.068% active;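 active = response, share of CD8 T cells binding vesicles, and their 90th percentile fluorescence all below set limits, cut at about 80% in these data, passing the limit was not always enough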;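 note: values below 100% mean blocked vesicle binding to the CD8+ T cells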
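Benchmarks: naked versus QL9-loaded vesicles / Assay system: purified 2C TCR transgenic mouse naive CD8+ T cells / Technique: high-throughput flow cytometry with anti-B7-1 and anti-CD8 staining / Timing: Cell–vesicle co-incubation 1.5 h at 37 °C, staining 20 min on ice / Read-out: percent CD8+ FL2 mean versus row control / Probe or stimulus: QL9-loaded Drosophila micro-vesicles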
Yeast superoxide = yeast age-related superoxide inhibition as caloric restriction mimetic. superoxide response (% of plate mean), % at 10 µM. 330,000 tested, 0.18% active. AID 2690. S. cerevisiae aged cells, superoxide DHE fluorescence; stronger effect = lower value;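 active = superoxide response under a set limit, about three screen SD below normal, cut at about 65% in these data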;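 note: yeast aged for seven days with compound at 30 °C before DHE staining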
S1P3 antag-1 = blocks the human S1P3 receptor | Q99500 | CHO S1P3 NFAT-BLA reporter, FRET fluorescence, antagonist mode | inhibition, % at 4.98 µM | 170,000 tested, 0.27% active | AID 485;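 active = inhibition above the plate cutoff, the mean inhibition of test wells on that plate plus 3 SD, cut at about 28% in these data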;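 note: cells challenged with S1P at its EC80 of 0.8 µM; blue over green emission ratio from cleaved BLA substrate after 4 h stimulation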
Target sequence (Q99500 whole entry, looked up): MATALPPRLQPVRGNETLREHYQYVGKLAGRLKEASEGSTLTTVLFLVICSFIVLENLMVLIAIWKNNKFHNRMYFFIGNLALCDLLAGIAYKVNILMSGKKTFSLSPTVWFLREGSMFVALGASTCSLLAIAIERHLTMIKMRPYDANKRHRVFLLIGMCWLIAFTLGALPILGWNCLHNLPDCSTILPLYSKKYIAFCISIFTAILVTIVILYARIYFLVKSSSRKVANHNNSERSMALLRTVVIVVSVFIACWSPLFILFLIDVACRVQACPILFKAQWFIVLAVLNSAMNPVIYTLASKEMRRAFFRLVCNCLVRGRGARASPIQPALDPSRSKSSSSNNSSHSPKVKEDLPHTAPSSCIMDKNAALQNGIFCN
S1P3 antag-2 = human S1P3 receptor antagonism, confirmation. 240 tested, 30% active. shares compounds with S1P3 antag-1. CHO S1P3 NFAT-BLA reporter, FRET, antagonist mode. inhibition, % at 4.98 µM;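 active = inhibition above the hit threshold that was computed for the earlier primary screen, cut at about 30% in these data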
Large screens that a line does not name were inactive (follow-up assays come after a bar, where shown).

C#CCSc1nnc(-c2cccc3ccccc23)o1	none
COc1c(F)c(F)c(C(=O)Nc2ccc(-c3nc4ccccc4[nH]3)cc2)c(F)c1F	S1P3 antag-1 28 | S1P3 antag-2 inactive
CCCCSc1nnc(CSc2ncccn2)n1C	S1P3 antag-1 29 | S1P3 antag-2 inactive
Cc1ccccc1OC1CCN(C(=O)C2CCC(=O)N(C3CCCC3)C2)CC1 (stereo not given)	none (no result: S1P3 antag-1)
COc1ccc(CN(CC2CCC(C(=O)O)CC2)C(=S)Nc2cc(C)ccc2C)cc1 (stereo not given)	S1P3 antag-1 33 (no result: T cell HTS, Yeast superoxide) | S1P3 antag-2 inactive
Cc1ccc2cc(/C=N/Nc3nc4ccccc4[nH]3)c(Cl)nc2c1	S1P3 antag-1 46 (no result: T cell HTS, Yeast superoxide) | S1P3 antag-2 inactive
CCN(C(=O)COC(=O)c1cccc(S(=O)(=O)N2CCOCC2)c1)C1CCS(=O)(=O)C1 (stereo not given)	none (no result: S1P3 antag-1)
COc1ccc(NS(=O)(=O)c2cccc(C(=O)NNC(=O)c3cncc(Br)c3)c2)cc1	none (no result: S1P3 antag-1)
O=C(CCNS(=O)(=O)c1ccc(OC(F)(F)F)cc1)NCCc1c[nH]c2ccccc12	none (no result: S1P3 antag-1)
O=C(Nc1ccc(-c2nc3ccccc3[nH]2)cc1)c1c(F)c(F)c(F)c(F)c1F	none
O=C(NC1CCCC1)c1cc(COc2ccc3ncccc3c2)on1	S1P3 antag-1 35 | S1P3 antag-2 inactive
Cn1c(SCc2ccccc2)nnc1-c1ccc2nonc2c1	S1P3 antag-1 30 | S1P3 antag-2 inactive
COc1cc(OC)c(OC)cc1/C=N/Nc1nc2ccccc2[nH]1	none
COc1cccc(NC(=O)CN2CCC(C)CC2)c1	none (no result: S1P3 antag-1)
CS(=O)(=O)c1ccc(N2CCN(S(=O)(=O)c3cccs3)CC2)c([N+](=O)[O-])c1	none (no result: S1P3 antag-1)
Cc1ccccc1C(=O)N1CCN(c2ccc(NC(=O)c3ccc4c(c3)OCO4)cc2)CC1	S1P3 antag-1 30 | S1P3 antag-2 36
COc1cc(NC(=O)CN2CCN(S(=O)(=O)/C=C/c3ccccc3)CC2)cc(OC)c1OC	none (no result: S1P3 antag-1)
CC(=O)c1cccc(S(=O)(=O)N2CCn3cccc3C2C)c1 (stereo not given)	none (no result: S1P3 antag-1)
CC(Sc1ccccc1)C(=O)NNC(=O)c1csc(N2CCOCC2)n1 (stereo not given)	none (no result: S1P3 antag-1)
COc1ccc(C(=O)Nc2cc3c4c(c2)C(C)C(=O)N4CCC3)cc1OC (stereo not given)	none (no result: S1P3 antag-1)
O=C(NCC1CCCO1)C(=O)c1c[nH]c2ccccc12 (stereo not given)	none
Cc1cccc(NC(=O)Cn2nc(-c3cccs3)ccc2=O)c1C	none (no result: S1P3 antag-1)
Cc1c(N=C2N=C(NC(=O)Nc3ccc(Cl)cc3)c3ccccc32)c(=O)n(-c2ccccc2)n1C	S1P3 antag-1 40 | S1P3 antag-2 inactive
CN1CCN(C2=Cc3ccccc3Sc3cc(F)c(F)cc32)CC1	none (no result: S1P3 antag-1)
CC(=O)c1cccc(Nc2c3c(nc4ccccc24)CCC3)c1	none (no result: S1P3 antag-1)
O=C(CSc1nc(C2CCCCC2)n(-c2ccccc2)n1)NCCN1C(=O)CSC1=O	none
Cc1ccc(C)c(S(=O)(=O)N2CCN(C(=O)Cn3cnc4c3c(=O)n(C)c(=O)n4C)CC2)c1	none (no result: S1P3 antag-1)
COc1ccc(CN(CC2CCC(C(=O)O)CC2)C(=S)Nc2ccccc2C)cc1 (stereo not given)	none
CC(=O)Nc1ncc(Cc2cccc(Cl)c2)s1	S1P3 antag-1 28 | S1P3 antag-2 inactive
Cn1c(CSc2ncccn2)nnc1SCC(=O)N1CCCC1	none
Cc1ccc(S(=O)(=O)NCc2ccncc2)c(C)c1C	S1P3 antag-1 35 | S1P3 antag-2 inactive
CCC(=O)Nc1c(-c2ccc(Cl)cc2)c(=O)c2ccccc2n1C	none (no result: S1P3 antag-1)
CCOC(=O)COc1cccc2c(=O)n(CC(=O)NCc3ccc(F)cc3)ccc12	S1P3 antag-1 30 | S1P3 antag-2 inactive
COc1ccc(OC)c(S(=O)(=O)N2CCC3(CC2)CC(=O)c2ccccc2O3)c1	none (no result: S1P3 antag-1)
Cc1ccc(OCCSc2nc3ccccc3n2CCC(=O)O)cc1	none (no result: S1P3 antag-1)
O=C(CN1CCN(c2ccccn2)CC1)Nc1cccc(S(=O)(=O)N2CCOCC2)c1	none
c1ccc(-c2ccccc2OCCOCCN2CCOCC2)cc1	none (no result: S1P3 antag-1)
CSc1cccc(NC(=O)COC(=O)C2CCN(S(=O)(=O)c3ccccc3)CC2)c1	none (no result: S1P3 antag-1)
C=CCC[C@H](Cc1ccc(F)cc1)C(=O)OC[C@@H](NC(=O)[C@@H](CC=C)CC(=O)N(CCO)Cc1ccccc1)C(C)(C)C	none (no result: S1P3 antag-1)
O=C(CSc1nc(C2CCCCC2)n(-c2ccccc2)n1)NCC(F)(F)F	S1P3 antag-1 51 | S1P3 antag-2 inactive
Cc1ccc(NC(=O)C(OC(=O)c2ccc(C=O)cc2)c2ccccc2)cc1Cl (stereo not given)	S1P3 antag-1 30 | S1P3 antag-2 inactive
COCCn1cnc2c1c(=O)[nH]c(=O)n2Cc1ccccc1	none (no result: S1P3 antag-1)
O=C(c1cc(COc2ccc3ncccc3c2)on1)N1CCCC1	none (no result: S1P3 antag-1)
C=CCN1CCN(C(=O)c2ccc3c(c2)OCO3)CC1	none (no result: S1P3 antag-1)
Cc1ccc(NC(=O)CCN2CCC(C)CC2)cc1	none (no result: S1P3 antag-1)
COc1cc(C)c(NC(=O)c2cccc(S(=O)(=O)N3CCCC3)c2)cc1OC	none (no result: S1P3 antag-1)
Cc1ccc(/C=C(\C#N)c2nc3ccccc3[nH]2)s1	none (no result: S1P3 antag-1)
COCCNC(=S)N/N=C/c1ccc(-c2ccc([N+](=O)[O-])cc2)o1	S1P3 antag-1 31 | S1P3 antag-2 32
C=CCNc1nc(-c2ccc([N+](=O)[O-])cc2)cs1	S1P3 antag-1 29 | S1P3 antag-2 inactive
CCCC(=O)Nc1ccc(Nc2ccccc2)cc1	S1P3 antag-1 101 | S1P3 antag-2 inactive
CN(C)c1ccc2nc3c(=O)[nH]c(=O)nc-3n(CC(O)C(O)C(O)CO)c2c1 (stereo not given)	none (no result: S1P3 antag-1)
Cc1ccc(S(=O)(=O)Oc2ccccc2/C=N/N=C(N)N)cc1	S1P3 antag-1 36 | S1P3 antag-2 inactive
O=C(NS(=O)(=O)N1CCCC1)C1=C(N2CCCC2)COC1=O	none (no result: S1P3 antag-1)
Cn1c(SCc2ccccc2)nnc1-c1ccc2c(c1)OCO2	none
COc1ccc(CCN=C(N)NS(=O)(=O)c2ccc(C)c(C)c2)cc1OC	none (no result: S1P3 antag-1)
O=C(Nc1ccc(N2CCN(C(=O)c3ccco3)CC2)cc1)c1ccc2c(c1)OCO2	none
Cc1[nH]c2ccccc2c1C(=O)C(=O)NCC1CCCO1 (stereo not given)	S1P3 antag-1 53 | S1P3 antag-2 inactive
CC(Oc1ccccc1Cl)C(=O)N1CCOCC1 (stereo not given)	S1P3 antag-1 46 | S1P3 antag-2 inactive
Cc1sc(NC(=O)C2C3CCC(O3)C2C(=O)O)nc1-c1ccc(CC(C)C)cc1 (stereo not given)	S1P3 antag-1 106 | S1P3 antag-2 inactive
COc1ccc(Cl)cc1NC(=O)CN(C)C(=O)Cn1cnnn1	none (no result: S1P3 antag-1)
Oc1ccc(-c2nnc(SCc3ccccc3)o2)cc1	none (no result: S1P3 antag-1)
COc1ccc(C(c2c(C)[nH][nH]c2=O)c2c(C)[nH][nH]c2=O)cc1Br	none (no result: S1P3 antag-1)
CC(=O)c1ccc(Nc2c3c(nc4ccccc24)CCCC3)cc1	S1P3 antag-1 29 | S1P3 antag-2 inactive
Cc1cc2ccccn2c1C(=O)c1ccc(Cl)cc1	none (no result: S1P3 antag-1)
Cc1ccc(OCC(=O)NNC(=O)C2CSC3(C)CCC(=O)N23)cc1 (stereo not given)	none (no result: S1P3 antag-1)
Cn1ccsc1=NC(=O)c1ccccc1F	none
Cc1nc2c(=O)oc3ccccc3c2n1-c1ccccc1	none
CCOC(=O)c1ccccc1NC(=O)COC(=O)CCC1CCCC1	none (no result: S1P3 antag-1)
